The values below come from ChEMBL document CHEMBL1123647, “(+)-cis-8-Hydroxy-1-methyl-2-(di-n-propylamino)tetralin: a potent and highly stereoselective 5-hydroxytryptamine receptor agonist” (1987).

What all share (type): functional
What all share (settings): sc

In test [1] the test system is Rattus norvegicus. The test can be described thus: Effective dose required for half maximal decrease of 5-HTP formation after subcutaneous administration of compound in striatum tissue of rat brain. The method, boiled down:
(§1)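 Reserpinized rats (reserpine 5 mg/kg ip, in glucose solution with a little acetic acid). Compounds were dissolved in saline, pH near neutral, and given sc. Brain 5-HTP was measured by HPLC with electrochemical detection. ED50 is the dose giving a half-maximal decrease of 5-HTP formation in that brain part, from a dose-response curve of five to six dose levels, n = 3-4.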

Test [2] has as its system Rattus norvegicus. The test can be described thus: Effective dose required for half maximal decrease of 5-HTP formation after subcutaneous administration of compound in limbic tissue of rat brain. The procedure, abridged: as §1
Test [3] deals with Rattus norvegicus. The test can be described thus: Effective dose required for half maximal decrease of DOPA accumulation after subcutaneous administration in limbic tissue of rat brain. The procedure, abridged:
(§2)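 Reserpinized rats (reserpine 5 mg/kg ip) received compound in saline sc. Brain DOPA was measured by HPLC with electrochemical detection. ED50 is the dose giving a half-maximal decrease of DOPA formation, from a dose-response curve of three to five dose levels, n = 3. Maximal reduction was taken as 65% of control for limbic tissue and 80% for striatum.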

In test [4] the test system is Rattus norvegicus. The test can be described thus: Effective dose required for half maximal decrease of DOPA accumulation after subcutaneous administration in striatum tissue of rat brain. The method, boiled down: as §2
Test [5] concerns Rattus norvegicus. The test is described as follows: Effective dose required for half maximal decrease of 5-HTP formation after subcutaneous administration of compound in hemispheres (cortex) for rat brain. The method, boiled down:
as §1

By ED50 is commonly meant the midpoint of the dose-response relation. Low values mean an effect at a small dose, high ones a need for a large dose. Turning to `CCCN(CCC)[C@@H]1CCc2cccc(O)c2[C@H]1C`, the ED50 in test [1], in test [2], in test [3], in test [4] and in test [5] was > 50 µmol/kg in each case.

As to `CCCN(CCC)[C@@H]1CCc2cccc(OC)c2[C@@H]1C`, the median effective dose (ED50) in test [1] came to 0.6 µmol/kg; in test [2], 0.53 µmol/kg; in test [3] it was 1.71 µmol/kg; in test [4] it was 1.88 µmol/kg; in test [5] it was 0.77 µmol/kg.

For `CCCN(CCC)[C@@H]1CCc2cccc(OC)c2[C@H]1C`, the 50% effective dose (ED50) in test [1], in test [2], in test [3], in test [4] and in test [5] was > 50 µmol/kg throughout.

Regarding `CCCN(CCC)[C@@H]1CCc2cccc(O)c2[C@@H]1C.Cl`, the 50% effective dose (ED50) in test [3] and in test [4] was > 50 µmol/kg throughout.

Consider `CCCN(CCC)[C@@H]1CCc2cccc(O)c2C1`, for which the 50% effective dose (ED50) in test [1] was 0.065 µmol/kg; in test [2], 0.061 µmol/kg; in test [3] it was > 45 µmol/kg; in test [4] it was > 45 µmol/kg; in test [5], 0.077 µmol/kg.
